Source: PubChem
IDE inh: inhibitors of human insulin-degrading enzyme in cells; inhibition, % at 5.59 µM; HEK cells, FAbetaB cleavage, fluorescence polarization; 0.41% of 320,000 active;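 active = percent inhibition above the average of all tested compounds plus 3 SD, set per screening campaign, cut at about 16% in these data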;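 also: IDE supplied by intact live HEK cells; FP after avidin binding of uncleaved biotin substrate so inhibition keeps polarization high; 0% = DMSO wells and 100% = 60 µM reference IDE inhibitor Ii1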
TRPML3 agonist: human mucolipin-3 channel agonism. Q8TDD5. HEK293 TRPML3-YFP, Fluo-8 calcium fluorescence; 100% = the carbachol control signal. activation, % at 3 µM. 0.29% of 220,000 active. AID 1448;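 active = activation above its plate's cutoff, the mean activation of the plate's test wells plus 3 SD, cut at about 12% in these data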;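 also: 0% = DMSO only wells and 100% = carbachol wells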
Target sequence (Q8TDD5 whole entry, looked up): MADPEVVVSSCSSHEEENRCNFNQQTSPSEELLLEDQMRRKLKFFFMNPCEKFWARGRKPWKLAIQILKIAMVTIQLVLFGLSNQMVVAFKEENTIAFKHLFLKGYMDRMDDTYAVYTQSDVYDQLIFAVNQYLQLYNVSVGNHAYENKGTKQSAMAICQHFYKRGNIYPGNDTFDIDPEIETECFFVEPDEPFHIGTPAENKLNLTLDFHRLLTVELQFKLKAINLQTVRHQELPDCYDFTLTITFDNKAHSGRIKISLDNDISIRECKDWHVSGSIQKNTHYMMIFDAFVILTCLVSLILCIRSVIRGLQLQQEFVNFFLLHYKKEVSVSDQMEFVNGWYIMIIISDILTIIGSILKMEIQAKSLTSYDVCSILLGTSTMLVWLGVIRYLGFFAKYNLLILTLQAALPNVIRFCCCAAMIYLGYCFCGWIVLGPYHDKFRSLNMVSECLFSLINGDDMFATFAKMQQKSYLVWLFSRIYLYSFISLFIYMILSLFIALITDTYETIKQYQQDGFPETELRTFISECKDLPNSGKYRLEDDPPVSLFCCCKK
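system = HEK293 cells stably carrying human TRPML3-YFP | doses = one concentration, 3 µM nominal, 0.3% DMSO | timing = dye loading 1 h 37 °C then 30 min ambient, 125 s read | detection = Fluo-8 calcium dye fluorescence, ex 470-495, em 515-575 nm | benchmarks = high control carbachol 87 µM, low control DMSO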
IDE cell activ: IDE (human) activation, cell-based | activation, % at 5.96 µM | 0.073% of 340,000 active | HEK cells, FAbeta-B cleavage, fluorescence polarization; 0% vehicle, 100% cell-free pure enzyme wells | AID 493087;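 active = activation above the mean of all tested compounds plus 3 SD, set per screening campaign, cut at about 17% in these data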
TRPN1 ag: activates the zebrafish TRPN1 channel; AID 1424; activation, % at 3 µM; 0.18% of 220,000 active; HEK293 zebrafish TRPN1-YFP, Fluo-8 calcium fluorescence; 100% = response to 87 µM carbachol;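 active = activation above its plate's cutoff, the mean activation of test wells on that plate plus 3 SD, cut at about 19% in these data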;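 also: 0% = DMSO alone and 100% = 87 µM carbachol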
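Material – zebrafish TRPN1-YFP in HEK293 cells · Doses – 3 µM single point · Schedule – dye 1 h 37 °C plus 30 min RT · Signal – Fluo-8 calcium fluorescence, excitation 470-495 nm, emission 515-575 nm · Read-out – % activation versus carbachol response · Control set – carbachol high, DMSO low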
IDE cell inh cf: confirmation of human insulin-degrading enzyme inhibitors in cells; HEK cells, FAbetaB cleavage, fluorescence polarization; inhibition, % at 5.59 µM; 51% of 1,200 active; shares compounds with IDE inh;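 active = mean inhibition across triplicate wells above the cutoff set by the earlier primary insulin-degrading enzyme screen, cut at about 16% in these data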;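 also: 0% = DMSO wells and 100% = 60 µM reference IDE inhibitor Ii1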
HEK293 tox: HEK cell cytotoxicity, counter-screen for IDE inhibitors. shares compounds with IDE inh. HEK293 cytotoxicity, ATP luminescence. inhibition, % at 5.59 µM. 28% of 1,200 active. AID 449730; in the data active = inhibition above about 22%;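 also: 0% = vehicle wells and 100% = reference cytotoxic drug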
IDE FP artifact: fluorescent artifact in IDE inhibitor FP assay | FP counterscreen for fluorescent artifacts, IDE probe project | IC50, µM | shares compounds with IDE inh | AID 588718 | 30 tested, under 10 active; call rule not given here
* marks the source's active call; other numbers are inactive results; nt = no result given. Compounds with a hit are over-represented: about 0.63% of the library has one in this group of screens.

SMILES	IDE inh	TRPML3 agonist	IDE cell activ	TRPN1 ag	IDE cell inh cf	HEK293 tox	others
COc1ccc(C2CC(c3cccs3)=NN2C(=O)CSc2nc(=O)n3ccccc3n2)cc1 (configuration not stated)	17*	nt	-4	nt	-1	17
Cc1ccc2nc(/C(C#N)=C\c3cc(O)ccc3[N+](=O)[O-])[nH]c2c1	0	0	6	-1	nt	nt
N#CC(=C1N=c2ccccc2=N1)c1c(O)[nH]c2ccccc12	nt	0	nt	-1	nt	nt
COc1ccc2nc3sc(C(=O)NCCCN4CCc5ccccc5C4)cc3cc2c1	20*	0	-8	-1	3	11
O=C(Nc1cccc(C(F)(F)F)c1)c1csc(-c2cccc(C(F)(F)F)c2)n1	nt	nt	nt	nt	nt	nt	IDE FP artifact=>55
CC(Oc1ccc2c3c(c(=O)oc2c1)CCCC3)C(=O)NCc1ccncc1 (configuration not stated)	24*	nt	-34	nt	17*	16
O=C(Nc1ccc(OC(F)(F)F)cc1)N1CCN(c2ccnc3cc(Cl)ccc23)CC1	36*	0	-32	2	12	35*
COc1cccc(N=Nc2c(N)[nH]n3c(=O)c4c(nc23)CCCC4)c1	2	-1	nt	-1	nt	nt
O=C(NCCc1ccccc1)C1CCN(c2ncccn2)CC1	9	0	0	0	nt	nt
O=C(Cc1ccccc1)Nc1ccccc1N1CCOCC1	2	1	4	-2	nt	nt
CCS(=O)(=O)c1nn2c(N)c(/C=C3/C=CC(=O)C(OC)=C3)c(=O)nc2s1	24*	0	-95	1	157*	13
Cc1cccc(N2CCN(C(=O)CCCn3c(=O)[nH]c4ccsc4c3=O)CC2C)c1 (configuration not stated)	2	nt	2	nt	nt	nt
CCCNC(=O)Cn1c(=O)/c(=C\c2ccc(-c3ccc([N+](=O)[O-])cc3)o2)s/c1=C\C(=O)C(C)(C)C	21*	3	-1	16	77*	18
COc1cc(C(=O)OCC(=O)Nc2ccc3c(c2)OC(F)(F)O3)ccc1OCc1c(C)noc1C	17*	1	1	0	3	7
Nc1c(N(CCC2=CCCCC2)C(=O)c2ccco2)c(=O)[nH]c(=O)n1Cc1ccccc1	7	nt	2	nt	nt	nt
Cc1ccc(N=C2NC(=O)/C(=C/c3cn(C)c4ccccc34)S2)cc1C	19*	4	-36	8	52*	22
CCOc1ccc(NC(=O)CSc2nc3c(c(=O)n2C)SC(C)C3)cc1 (configuration not stated)	16*	0	-35	-1	11	17
Cn1c(CN2CCOCC2)nnc1SCC(=O)NCCc1ccccc1	21*	1	-21	1	12	6
COc1cc(/C=C2\CCC/C(=C\c3ccc(O)c(OC)c3)C2=O)ccc1O	-1	nt	-5	nt	nt	nt
Cc1ccc(-c2ccnc(=S)[nH]2)cc1	11	0	-48	0	nt	nt
Cn1c(N/N=C/c2c[nH]c3ccccc23)nc2ccccc21	29*	1	-9	-2	0	63*
CN1Cc2sc(NC(=S)NC(=O)c3ccccc3)c(C#N)c2CC1(C)C	58*	5	nt	7	4	15
O=[N+]([O-])/C(C(Cl)=C(Cl)Cl)=C(/Sc1ccccc1)N1CCCCC1	-3	1	4	0	nt	nt
COc1ccc2c(c1OC)C(=O)N1C2SC(C)(C)[C@H]1C(=O)NC1CC1 (some centres not stated)	9	nt	3	nt	nt	nt
CCCN1C(=O)/C(=C/c2ccc(N3CCOCC3)cc2)NC1=S	16*	12*	-25	24*	31*	17
SMILES	IDE inh	TRPML3 agonist	IDE cell activ	TRPN1 ag	IDE cell inh cf	HEK293 tox	others
O=C(Nn1c(O)c(C=C2N=c3ccccc3=N2)sc1=S)c1ccccc1	20*	1	-15	0	15	6
Cn1nc(N)c2c(-c3ccc(Cl)cc3)c(C#N)c(N)nc21	16*	0	-7	1	4	7
CC(c1nccs1)N(C)C(=O)CCc1nnc(-c2ccc(-c3ccccc3)cc2)o1 (configuration not stated)	25*	3	-16	4	4	17
Cc1ccc(-n2ncc3c(NCCCN4CCCC4=O)ncnc32)c(C)c1	1	0	0	-1	nt	nt
Fc1ccc(Oc2cnc3ccccc3n2)cc1	1	0	3	0	nt	nt
Cc1nn(C)c(N)c1[N+](=O)[O-]	3	0	6	3	nt	nt
O=C(CNC(=O)c1ccc(Oc2ccccc2)cc1)OCc1ccc(Br)cc1	28*	1	-21	-1	6	4
COc1ccc(/C=C2\Oc3cc(OCC(=O)N4CCC[C@H]4C(=O)O)ccc3C2=O)c(OC)c1	4	nt	-5	nt	nt	nt
N#Cc1cccc(S(=O)(=O)N2CCN(c3ccnc4cc(Cl)ccc34)CC2)c1	20*	nt	-34	nt	8	17
CC1CCN(C(=O)CN(c2ccc3c(c2)OCCO3)S(=O)(=O)c2ccccc2)CC1	-1	nt	2	nt	nt	nt
Cc1ccc(S(=O)(=O)N2CCC(=O)N(C(COCc3ccc(C(F)(F)F)cc3)Cc3ccccc3)CC2)cc1 (configuration not stated)	1	0	3	1	nt	nt
COc1ccc(CCNC(=O)CCCc2ccccc2)cc1OC	4	nt	3	nt	nt	nt
CCN(CC)C(=O)c1ccc(/C=C/c2c[nH]c3ccccc23)[n+](C)c1	22*	1	-23	3	21*	16
S=c1nccc(-c2ccc3c(c2)CCO3)[nH]1	30*	0	-23	2	6	14
COc1cc(/C=C2\SC(=S)N(NC(C)=O)C2=O)ccc1OC(=O)c1ccco1	22*	nt	-17	nt	66*	11	IDE FP artifact=>55
COc1ccc(S(=O)(=O)Nc2cc3c4c(c2)CCN4C(=O)CC3)cc1C	6	nt	1	nt	nt	nt
CC1CCN(c2ccc3c(c2)S(=O)(=O)c2cccc(C(=O)NC4CC4)c2C3=O)CC1	18*	nt	-7	nt	19*	16
CC(=O)CSc1ccc(-c2nc3cc(C)c(C)cc3[nH]2)cn1	5	0	-9	3	nt	nt
O=C(O)c1ccccc1NS(=O)(=O)c1cccc(-n2sc3ccccc3c2=O)c1	90*	nt	-20	nt	73*	1
CCN1C(=O)/C(=C/c2ccc(N3CCCC3)cc2)NC1=S	124*	11	-152	42*	158*	23*
COc1ccc(NC(=O)c2cc3c(Cl)nc4ccccc4c3s2)cc1OC	19*	1	-16	-1	14	17
CC1Cc2nc(SCC(=O)Nc3ccc(F)cc3)n(C)c(=O)c2S1 (configuration not stated)	7	-1	6	2	nt	nt
COc1cccc(/C=N/n2c(SC)nnc2-c2ccccc2)c1O	25*	1	-34	1	40*	27*
CCc1ccccc1OCC(=O)Nc1cccc(S(=O)(=O)N2CCCC2)c1	nt	nt	4	nt	nt	nt
O=C(N/N=C/c1cccnc1)c1cccc(NC(=O)c2cccc(Br)c2)c1	25*	nt	-14	nt	17*	8
